Experimental data: ChEMBL document CHEMBL4699546, “Synthesis and structure-activity relationships for tetrahydroisoquinoline-based inhibitors of Mycobacterium tuberculosis” (Bioorg Med Chem, 2020)
In brackets after ≈: the same amount, converted by molar mass.

Assays:
[1] = Metabolic stability in human liver microsomes assessed as intrinsic clearance; format: ADME, Microsome
[2] = Metabolic stability in mouse liver microsomes assessed as intrinsic clearance; format: ADME, Microsome
[3] = Inhibition of human ATPsynthase
[4] = Inhibition of Mycobacterium smegmatis ATPsynthase; design: species or system Mycolicibacterium smegmatis
[5] = system: Mycobacterium tuberculosis; test: Antimycobacterial activity against Mycobacterium tuberculosis H37Rv ATCC 27294 assessed as reduction in bacterial growth incubated for 10 days in under anaerobic condition by luminometric assay; format: functional; conditions: H37Rv ATCC 27294, 240 h, time 10 day
Summary of the method: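 Growth inhibition of M.tb H37Rv under non-replicating conditions (LORA), reported as minimum inhibitory concentration in µg/mL; tested at the Institute for Tuberculosis Research, University of Illinois at Chicago.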

[6] = system: Mycobacterium tuberculosis; test: Antimycobacterial activity against Mycobacterium tuberculosis H37Rv ATCC 27294 assessed as reduction in bacterial growth incubated for 4 days under aerobic condition by alamar blue based fluorescence assay; format: functional; conditions: H37Rv ATCC 27294, 96 h, time 4 day
Summary of the method: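 Replicating aerobic culture of M.tb H37Rv, MABA read-out; value is the minimum inhibitory concentration in µg/mL; assay run at the Institute for Tuberculosis Research, University of Illinois at Chicago.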

Vero = test: Cytotoxicity against African green monkey Vero cells assessed as reduction in cell viability incubated for 72 hrs by MTS-PMS assay; format: cell-based; conditions: Chlorocebus sabaeus
Summary of the method: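 Mammalian cytotoxicity measured in Vero (green monkey kidney epithelial) cells; value reported as IC50 in µg/mL.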

[7] = system: ATP synthase (human vs Mycobacterium smegmatis); test: Selectivity index, ratio of IC50 for human ATPsynthase to IC50 for Mycobacterium smegmatis ATPsynthase; format: toxicity; conditions: read-out: Ratio IC50

Compound	CLH [1]	CLH [2]	IC50 [3]	IC50 [4]	MIC90 [5]	MIC90 [6]	IC50 (Vero)	selectivity ratio [7]
COc1ccc(N2CCN(C)CC2)c2c1CCN(C(=O)Nc1ccc(-c3ccc(Cl)cc3Cl)cn1)C2	2.88 mL/h/kg	35 mL/h/kg	27 µg/mL (≈ 51.3 µM)	3 µg/mL (≈ 5.7 µM)	–	–	–	–
Cc1cc(Cl)ccc1-c1ccc(N2CCc3c(C)ccc(N4CCN(C)CC4)c3C2)nc1	1.32 mL/h/kg	2.1 mL/h/kg	23 µg/mL (≈ 51.5 µM)	5.5 µg/mL (≈ 12.3 µM)	2.4 µg/mL (≈ 5.37 µM)	1.9 µg/mL (≈ 4.25 µM)	22 µg/mL (≈ 49.2 µM)	–
Cc1ccc(N2CCN(C)CC2)c2c1CCN(c1ccc(-c3ccc(C(C)(C)C)cc3)cn1)C2	2.46 mL/h/kg	3.36 mL/h/kg	–	–	3.4 µg/mL (≈ 7.48 µM)	1.4 µg/mL (≈ 3.08 µM)	18 µg/mL (≈ 39.6 µM)	–
Cc1cc(Cl)ccc1-c1ccc(NC(=O)N2CCc3c(F)ccc(N4CCN(C)CC4)c3C2)nc1	3 mL/h/kg	3.9 mL/h/kg	17 µg/mL (≈ 34.4 µM)	1.8 µg/mL (≈ 3.64 µM)	–	–	–	–
COc1ccc(N2CCN(C)CC2)c2c1CCN(c1ccc(-c3cc(C(F)(F)F)cc(C(F)(F)F)c3)cn1)C2	–	–	–	–	12 µg/mL (≈ 21.8 µM)	7.9 µg/mL (≈ 14.3 µM)	19 µg/mL (≈ 34.5 µM)	–
COc1ccc(N2CCN(C)CC2)c2c1CCN(Cc1ccc(-c3ccc(Cl)cc3C)cn1)C2	–	–	–	–	6.1 µg/mL (≈ 12.8 µM)	1.8 µg/mL (≈ 3.77 µM)	12 µg/mL (≈ 25.2 µM)	–
Cc1ccc(N2CCN(C)CC2)c2c1CCN(C(=O)Nc1ccc(-c3cc(C(F)(F)F)cc(C(F)(F)F)c3)cn1)C2	–	–	13 µg/mL (≈ 22.5 µM)	14 µg/mL (≈ 24.2 µM)	–	–	–	–
COc1nc2ccc(Br)cc2cc1[C@@H](c1ccccc1)[C@@](O)(CCN(C)C)c1cccc2ccccc12 [BEDAQUILINE]	–	–	> 1000 µg/mL	–	–	–	–	–
COc1ccc(N2CCN(C)CC2)c2c1CCN(C(=O)Nc1ccc(-c3ccc(Cl)cc3C)cn1)C2	–	–	20 µg/mL (≈ 39.5 µM)	6.3 µg/mL (≈ 12.4 µM)	–	–	–	–
Cc1cc(Cl)ccc1-c1ccc(CN2CCc3c(C)ccc(N4CCN(C)CC4)c3C2)nc1	5.52 mL/h/kg	14.3 mL/h/kg	–	–	5.2 µg/mL (≈ 11.3 µM)	0.79 µg/mL (≈ 1.71 µM)	14 µg/mL (≈ 30.4 µM)	–
Cc1ccc(N2CCN(C)CC2)c2c1CCN(C(=O)N1CCC(Oc3ccccc3C(F)(F)F)CC1)C2	–	–	48 µg/mL (≈ 92.9 µM)	6.2 µg/mL (≈ 12 µM)	–	–	–	–
Cc1ccc(N2CCN(C)CC2)c2c1CCN(C(=O)N1CCC(Oc3ccc(OC(F)(F)F)cc3)CC1)C2	2.88 mL/h/kg	2.4 mL/h/kg	–	–	–	–	–	–
CCc1ccc(N2CCN(C)CC2)c2c1CCN(C(=O)Nc1ccc(-c3ccc(C(F)(F)F)cc3)cn1)C2	6.42 mL/h/kg	48.6 mL/h/kg	7.2 µg/mL (≈ 13.8 µM)	2.2 µg/mL (≈ 4.2 µM)	–	–	–	–
CN1CCN(c2cccc3c2CN(C(=O)Nc2ccc(-c4ccc(OC(F)(F)F)cc4)cn2)CC3)CC1	–	–	> 500 µg/mL	6.2 µg/mL (≈ 12.1 µM)	–	–	–	> 80
CN1CCN(c2cccc3c2CN(Cc2ccc(-c4ccc(Cl)cc4)cn2)CC3)CC1	7.26 mL/h/kg	14.3 mL/h/kg	> 500 µg/mL	7.2 µg/mL (≈ 16.6 µM)	–	–	–	> 70
